Published values from different studies.
Protocols differ between the studies behind these lines.
Route: intravenous

O=C1c2cc(COc3ccccc3)nn2CCC1c1ccc(F)cc1 (stereo not drawn) — clearance (male Sprague-Dawley rat; plasma; 0.2 mg/kg): 120 mL/min/kg
CCCC[C@@H]1NC(=O)[C@H](Cc2ccc(O)cc2)NC(=O)[C@@H]2CCCN2C(=O)[C@H](CC(=O)O)NC(=O)[C@H](C)NC(=O)[C@H](Cc2ccccc2)NC(=O)[C@@H]2CSCCC(=O)N3CN(CN(C3)C(=O)CCSC[C@@H](C(=O)N[C@@H](CNC(=O)CCc3cn(CCOCCOCCOCCN(CCOCCOCCOCCC(=O)N[C@H]4CSCCC(=O)N5CN6CN(C5)C(=O)CCSC[C@H](NC(=O)[C@@H](CC(=O)O)NC(=O)[C@H](Cc5cccc7ccccc57)NC(=O)[C@@H]5CCCN5C4=O)C(=O)N[C@@H](CCSC)C(=O)N[C@@H](CCCCNC(=N)N)C(=O)N[C@@H](CC(=O)O)C(=O)N[C@@H](Cc4c[nH]c5ccccc45)C(=O)N[C@@H](CO)C(=O)N[C@@H]([C@@H](C)O)C(=O)N4CCC[C@H]4C(=O)N4C[C@H](O)C[C@H]4C(=O)N[C@@H](Cc4c[nH]c5ccccc45)C(=O)N[C@H](C(N)=O)CSCCC6=O)CCOCCOCCOCCn4cc(CCC(=O)NC[C@H](NC(=O)[C@@H]5CSCCC(=O)N6CN7CN(C6)C(=O)CCSC[C@H](NC(=O)[C@H](Cc6ccc(O)cc6)NC(=O)[C@@H]6CCCN6C(=O)[C@@H](C)NC(=O)[C@H](CCC(=O)O)NC(=O)[C@@H]6CCCN6C(=O)[C@H](CC(C)(C)C)NC(=O)[C@@H](NC(C)=O)CSCCC7=O)C(=O)N[C@@H](Cc6ccccc6)C(=O)N[C@@H](C)C(=O)N[C@@H](CC(=O)O)C(=O)N6CCC[C@H]6C(=O)N[C@@H](Cc6ccc(O)cc6)C(=O)N[C@@H](CCCC)C(=O)N5)C(N)=O)nn4)nn3)C(N)=O)NC1=O)C(=O)CCSC[C@H](NC(C)=O)C(=O)N[C@@H](CC(C)(C)C)C(=O)N1CCC[C@H]1C(=O)N[C@@H](CCC(=O)O)C(=O)N[C@H](C)C(=O)N1CCC[C@H]1C(=O)N[C@@H](Cc1ccc(O)cc1)C(=O)N2 — clearance (rat; plasma; 2 mg/kg): 8.7 mL/min/kg
Cc1cc(C)nc(Nc2ncc(C(=O)NCCc3c(C)[nH]c4ccccc34)cn2)c1 — clearance (Sprague-Dawley rat; plasma): 81 mL/min/kg
Cn1cnc(Cn2c(=O)[nH]/c(=N\c3cc4cn(C)nc4cc3Cl)n(Cc3cc(F)c(F)cc3F)c2=O)n1 — clearance (male Sprague-Dawley rat; plasma; 5 mg/kg): 1.03 mL/min/kg
C[C@H](C(=O)N[C@H]1COc2ccccc2[C@@H]1S(C)(=O)=O)c1ccc(F)cc1 — clearance (male Sprague-Dawley rat; plasma; 0.5 mg/kg): 10 mL/min/kg
O=C(O)CCCO — renal clearance (male Sprague-Dawley rat; urine; 600 mg/kg): 1.89 mL/min/kg
CN(C)C(=O)Oc1cc(OC(=O)N(C)C)cc(-c2cc3ccc(O)cc3o2)c1 — clearance (male rat; plasma; 5 mg/kg): 140 mL/min/kg
CCCC[C@@H]1NC(=O)[C@H](Cc2ccc(O)cc2)NC(=O)[C@@H]2CCCN2C(=O)[C@H](CC(=O)O)NC(=O)[C@H](C)NC(=O)[C@H](Cc2ccccc2)NC(=O)[C@@H]2CSCCC(=O)N3CN(CN(C3)C(=O)CCSC[C@H](NC(C)=O)C(=O)N[C@@H](CC(C)(C)C)C(=O)N[C@@H](CCC(=O)O)C(=O)N[C@@H](CCC(=O)O)C(=O)N[C@H](CCCCNC(=O)CCc3cn(CCOCCOCCOCCN(CCOCCOCCOCCC(=O)N[C@H]4CSCCC(=O)N5CN6CN(C5)C(=O)CCSC[C@H](NC(=O)[C@@H](CC(=O)O)NC(=O)[C@H](Cc5cccc7ccccc57)NC(=O)[C@@H]5CCCN5C4=O)C(=O)N[C@@H](CCSC)C(=O)N[C@@H](CCCCNC(=N)N)C(=O)N[C@@H](CC(=O)O)C(=O)N[C@@H](Cc4c[nH]c5ccccc45)C(=O)N[C@@H](CO)C(=O)N[C@@H]([C@@H](C)O)C(=O)N4CCC[C@H]4C(=O)N4C[C@H](O)C[C@H]4C(=O)N[C@@H](Cc4c[nH]c5ccccc45)C(=O)N[C@H](C(N)=O)CSCCC6=O)CCOCCOCCOCCn4cc(CCC(=O)NCCCC[C@H]5NC(=O)[C@H](CCC(=O)O)NC(=O)[C@H](CCC(=O)O)NC(=O)[C@H](CC(C)(C)C)NC(=O)[C@@H](NC(C)=O)CSCCC(=O)N6CN7CN(C6)C(=O)CCSC[C@H](NC(=O)[C@H](Cc6ccc(O)cc6)NC(=O)[C@@H]6CCCN6C5=O)C(=O)N[C@@H](Cc5ccccc5)C(=O)N[C@@H](C)C(=O)N[C@@H](CC(=O)O)C(=O)N5CCC[C@H]5C(=O)N[C@@H](Cc5ccc(O)cc5)C(=O)N[C@@H](CCCC)C(=O)N[C@H](C(N)=O)CSCCC7=O)nn4)nn3)C(=O)N3CCC[C@H]3C(=O)N[C@@H](Cc3ccc(O)cc3)C(=O)N2)C(=O)CCSC[C@@H](C(N)=O)NC1=O — clearance (rat; plasma; 2 mg/kg): 11 mL/min/kg
N=c1c2c(-c3ccccc3)c(-c3ccccc3)n(Cc3ccccc3)c2ncn1[C@H]1CC[C@H](O)CC1 — clearance (male Sprague-Dawley rat; plasma; 2 mg/kg; single dose): 19.6 mL/min/kg
CCCCCCCC(=O)N[C@@H](CCCCN)C(=O)N[C@@H](CCCCN)C(=O)N[C@@H](C)C(=O)N[C@@H](CC(C)C)C(=O)N[C@@H](CCCCN)C(=O)N[C@@H](CC(C)C)C(=O)N[C@@H](C)C(=O)N[C@@H](CCCCN)C(=O)N[C@@H](CCCCN)C(=O)N1CCC[C@H]1C(=O)N[C@@H](CC(C)C)C(=O)N[C@@H](CCCCN)C(=O)N[C@@H](CC(C)C)C(=O)N[C@@H](CC(C)C)C(=O)N[C@@H](CCCCN)C(N)=O — clearance (male Sprague-Dawley rat; blood; 3 mg/kg; infusion): 192 mL/min/kg
CCCC[C@@H]1NC(=O)[C@H](Cc2ccc(O)cc2)NC(=O)[C@@H]2CCCN2C(=O)[C@H](CC(=O)O)NC(=O)[C@H](C)NC(=O)[C@H](Cc2ccccc2)NC(=O)[C@@H]2CSCCC(=O)N3CN(CN(C3)C(=O)CCSC[C@@H](C(=O)N[C@@H](C)C(N)=O)NC1=O)C(=O)CCSC[C@H](NC(=O)[C@H](C)NC(C)=O)C(=O)N[C@@H]([C@@H](C)CC)C(=O)N[C@@H](CCC(=O)O)C(=O)N[C@@H](CCC(=O)O)C(=O)N[C@H](CCCCNC(=O)CCc1cn(CCOCCOCCOCCN(CCOCCOCCOCCC(=O)N[C@H]3CSCCC(=O)N4CN5CN(C4)C(=O)CCSC[C@H](NC(=O)[C@@H](CC(=O)O)NC(=O)[C@H](Cc4cccc6ccccc46)NC(=O)[C@@H]4CCCN4C3=O)C(=O)N[C@@H](CCSC)C(=O)N[C@@H](CCCCNC(=N)N)C(=O)N[C@@H](CC(=O)O)C(=O)N[C@@H](Cc3c[nH]c4ccccc34)C(=O)N[C@@H](CO)C(=O)N[C@@H]([C@@H](C)O)C(=O)N3CCC[C@H]3C(=O)N3C[C@H](O)C[C@H]3C(=O)N[C@@H](Cc3c[nH]c4ccccc34)C(=O)N[C@H](C(N)=O)CSCCC5=O)CCOCCOCCOCCn3cc(CCC(=O)NCCCC[C@H]4NC(=O)[C@H](CCC(=O)O)NC(=O)[C@H](CCC(=O)O)NC(=O)[C@H]([C@@H](C)CC)NC(=O)[C@@H](NC(=O)[C@H](C)NC(C)=O)CSCCC(=O)N5CN6CN(C5)C(=O)CCSC[C@H](NC(=O)[C@H](Cc5ccc(O)cc5)NC(=O)[C@H](CCC(N)=O)NC4=O)C(=O)N[C@@H](Cc4ccccc4)C(=O)N[C@@H](C)C(=O)N[C@@H](CC(=O)O)C(=O)N4CCC[C@H]4C(=O)N[C@@H](Cc4ccc(O)cc4)C(=O)N[C@@H](CCCC)C(=O)N[C@H](C(=O)N[C@@H](C)C(N)=O)CSCCC6=O)nn3)nn1)C(=O)N[C@@H](CCC(N)=O)C(=O)N[C@@H](Cc1ccc(O)cc1)C(=O)N2 — clearance (rat; plasma; 2 mg/kg): 9.8 mL/min/kg
[2H]C([2H])(c1cc(F)c(F)cc1F)n1c(=O)n(Cc2ncn(C)n2)c(=O)[nH]/c1=N\c1cc2cn(C)nc2cc1Cl — clearance (male Sprague-Dawley rat; plasma; 5 mg/kg): 1.11 mL/min/kg
